Columns and labels:
[1] = molecular target: T1, Vitamin D3 receptor (Gallus gallus) (UniProt O42392); test: Binding affinity to chick intestinal VDR relative to 1,25-D3
T1 sequence (whole entry): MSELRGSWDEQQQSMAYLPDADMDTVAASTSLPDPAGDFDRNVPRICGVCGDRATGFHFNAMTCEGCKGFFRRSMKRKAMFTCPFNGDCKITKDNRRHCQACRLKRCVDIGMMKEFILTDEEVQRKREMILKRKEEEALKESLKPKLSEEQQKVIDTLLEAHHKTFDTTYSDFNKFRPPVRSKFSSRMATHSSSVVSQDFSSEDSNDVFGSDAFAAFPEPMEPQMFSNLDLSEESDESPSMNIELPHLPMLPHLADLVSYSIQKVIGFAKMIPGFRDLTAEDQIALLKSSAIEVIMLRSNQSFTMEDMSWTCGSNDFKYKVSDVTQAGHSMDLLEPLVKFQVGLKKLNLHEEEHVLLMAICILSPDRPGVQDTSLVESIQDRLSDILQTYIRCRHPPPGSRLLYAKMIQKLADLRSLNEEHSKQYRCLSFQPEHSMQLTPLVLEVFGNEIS
Procedure, shortened: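 Competitive binding: receptor solution was incubated with [26,27-methyl-³H]-1,25-D3 (15 000 dpm, 180 Ci/mmol) and graded test compound in ethanol for 60 min at 25 °C. It was then cooled to 4 °C and precipitated with 40% PEG 6000, and the pellet was spun at 2260g for 60 min at 4 °C. Pellet radioactivity was counted by liquid scintillation. Affinity is expressed relative to 1,25-D3 = 100.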

Vitamin D3 receptor = molecular target: T2, Vitamin D3 receptor (Homo sapiens, UniProt P11473); test: Antagonist activity assessed by differentiation of 1,25-D3-induced HL60 cells; format: functional, cell-based; conditions: hl-60
T2 sequence (P11473 whole entry): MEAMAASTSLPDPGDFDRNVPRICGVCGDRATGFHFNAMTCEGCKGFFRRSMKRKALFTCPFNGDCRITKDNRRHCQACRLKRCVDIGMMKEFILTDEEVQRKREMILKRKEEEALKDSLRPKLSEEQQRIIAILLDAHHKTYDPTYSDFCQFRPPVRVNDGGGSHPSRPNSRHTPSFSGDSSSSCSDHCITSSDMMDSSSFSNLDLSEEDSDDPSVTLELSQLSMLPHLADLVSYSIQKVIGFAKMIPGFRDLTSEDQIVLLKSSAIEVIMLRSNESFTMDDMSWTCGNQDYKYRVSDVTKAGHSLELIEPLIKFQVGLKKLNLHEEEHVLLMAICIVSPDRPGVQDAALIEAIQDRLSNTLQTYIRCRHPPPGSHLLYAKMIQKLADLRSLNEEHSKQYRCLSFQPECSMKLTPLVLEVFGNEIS
Procedure, shortened: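 HL-60 cells in RPMI-1640 with 10% heat-inactivated FBS, seeded at 3 × 10³ cells/mL. Cells were given graded test compound in ethanol plus 1,25-D3 as the inducer, then cultured 96 h at 37 °C in 5% CO2 with no medium change. NBT (0.1%) and TPA (100 ng/mL) were added at final concentrations for 25 min at 37 °C. NBT-positive cells were counted on cytospin smears, and IC50 was taken.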

[2] = molecular target: T3, Vitamin D3 receptor (Homo sapiens) (UniProt P11473); test: Inhibition of human VDR mediated transactivation of luciferase in COS7 cells; format: functional, cell-based; conditions: COS-7
T3 sequence (whole entry): T2 sequence (P11473 whole entry)

[3] = molecular target: T4, Vitamin D3 receptor (Rattus norvegicus) (UniProt P13053); test: Inhibition of rat VDR mediated transactivation of luciferase in COS7 cells; format: functional, cell-based; conditions: COS-7
T4 sequence (whole entry): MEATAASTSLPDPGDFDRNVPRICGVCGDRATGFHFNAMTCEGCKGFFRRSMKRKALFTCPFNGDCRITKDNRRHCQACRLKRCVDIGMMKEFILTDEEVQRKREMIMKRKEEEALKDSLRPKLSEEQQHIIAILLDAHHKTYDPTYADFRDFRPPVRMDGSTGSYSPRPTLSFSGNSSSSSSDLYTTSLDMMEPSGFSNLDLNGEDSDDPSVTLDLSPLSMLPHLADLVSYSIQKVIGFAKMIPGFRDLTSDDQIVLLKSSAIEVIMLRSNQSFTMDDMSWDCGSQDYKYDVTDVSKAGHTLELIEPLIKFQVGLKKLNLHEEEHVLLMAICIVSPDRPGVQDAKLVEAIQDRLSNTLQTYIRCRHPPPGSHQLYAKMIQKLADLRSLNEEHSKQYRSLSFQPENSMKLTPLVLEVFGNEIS

Activity [1] [%]	IC50 (Vitamin D3 receptor)	Activity [2]	Activity [3]	Structure (SMILES)
0.11	Not Active			C=C1/C(=C\C=C2/CCC[C@@]3(C)C2CC[C@@H]3[C@H](C)C[C@@H]2C[C@](C)(O)C(=O)N2C(C)C)C[C@@H](O)C[C@@H]1O (stereo partly drawn)
0.25	Not Active			C=C1/C(=C\C=C2/CCC[C@@]3(C)C2CC[C@@H]3[C@H](C)C[C@@H]2C[C@](C)(O)C(=O)N2Cc2ccccc2)C[C@@H](O)C[C@@H]1O (stereo partly drawn)
0.09	Not Active			C=C1/C(=C\C=C2/CCC[C@@]3(C)C2CC[C@@H]3[C@H](C)C[C@H]2C[C@@](C)(O)C(=O)N2Cc2ccc(OC)cc2)C[C@@H](O)C[C@@H]1O (stereo partly drawn)
0.09	Not Active			C=C1/C(=C\C=C2/CCC[C@@]3(C)C2CC[C@@H]3[C@H](C)C[C@H]2C[C@@](C)(O)C(=O)N2CCCc2ccccc2)C[C@@H](O)C[C@@H]1O (stereo partly drawn)
0.09	Not Active			C=C1/C(=C\C=C2/CCC[C@@]3(C)C2CC[C@@H]3[C@H](C)C[C@H]2C[C@@](C)(O)C(=O)N2CCCCc2ccccc2)C[C@@H](O)C[C@@H]1O (stereo partly drawn)
2.74		Dose-dependent effect	Dose-dependent effect	C=C1/C(=C\C=C2/CCC[C@@]3(C)C2CC[C@@H]3[C@H](C)C[C@H]2C[C@](C)(O)C(=O)N2Cc2ccccc2)C[C@@H](O)C[C@@H]1O (stereo partly drawn)
0.68				C=C1/C(=C\C=C2/CCC[C@@]3(C)C2CC[C@@H]3[C@H](C)C[C@H]2C[C@](C)(O)C(=O)N2CCCc2ccccc2)C[C@@H](O)C[C@@H]1O (stereo partly drawn)
2.2				C=C1/C(=C\C=C2/CCC[C@@]3(C)C2CC[C@@H]3[C@H](C)C[C@H]2C[C@](C)(O)C(=O)N2Cc2ccc(OC)cc2)C[C@@H](O)C[C@@H]1O (stereo partly drawn)
0.03	Not Active			C=C1/C(=C\C=C2/CCC[C@@]3(C)C2CC[C@@H]3[C@H](C)C[C@@H]2C[C@](C)(O)C(=O)N2CCCc2ccccc2)C[C@@H](O)C[C@@H]1O (stereo partly drawn)
0.14	Not Active			C=C1/C(=C\C=C2/CCC[C@@]3(C)C2CC[C@@H]3[C@H](C)C[C@@H]2C[C@@](C)(O)C(=O)N2C(C)C)C[C@@H](O)C[C@@H]1O (stereo partly drawn)
0.19	Not Active			C=C1/C(=C\C=C2/CCC[C@@]3(C)C2CC[C@@H]3[C@H](C)C[C@@H]2C[C@@](C)(O)C(=O)N2CCCc2ccccc2)C[C@@H](O)C[C@@H]1O (stereo partly drawn)
8				C=C1/C(=C\C=C2/CCC[C@@]3(C)C2CC[C@@H]3[C@H](C)C[C@H]2C[C@](C)(O)C(=O)N2CCc2ccccc2)C[C@@H](O)C[C@@H]1O (stereo partly drawn)
0.51	Not Active			C=C1/C(=C\C=C2/CCC[C@@]3(C)C2CC[C@@H]3[C@H](C)C[C@@H]2C[C@@](C)(O)C(=O)N2CCc2ccccc2)C[C@@H](O)C[C@@H]1O (stereo partly drawn)
0.14	Not Active			C=C1/C(=C\C=C2/CCC[C@@]3(C)C2CC[C@@H]3[C@H](C)C[C@H]2C[C@@](C)(O)C(=O)N2C(C)C)C[C@@H](O)C[C@@H]1O (stereo partly drawn)
0.1	Not Active			C=C1/C(=C\C=C2/CCC[C@@]3(C)C2CC[C@@H]3[C@H](C)C[C@@H]2C[C@](C)(O)C(=O)N2Cc2ccc(OC)cc2)C[C@@H](O)C[C@@H]1O (stereo partly drawn)
0.18	Not Active			C=C1/C(=C\C=C2/CCC[C@@]3(C)C2CC[C@@H]3[C@H](C)C[C@H]2C[C@@](C)(O)C(=O)N2Cc2ccccc2)C[C@@H](O)C[C@@H]1O (stereo partly drawn)
0.3	Not Active			C=C1/C(=C\C=C2/CCC[C@@]3(C)C2CC[C@@H]3[C@H](C)C[C@@H]2C[C@@](C)(O)C(=O)N2CCCCc2ccccc2)C[C@@H](O)C[C@@H]1O (stereo partly drawn)
1.52				C=C1/C(=C\C=C2/CCC[C@@]3(C)C2CC[C@@H]3[C@H](C)C[C@H]2C[C@](C)(O)C(=O)N2C(C)C)C[C@@H](O)C[C@@H]1O (stereo partly drawn)
0.25	Not Active			C=C1/C(=C\C=C2/CCC[C@@]3(C)C2CC[C@@H]3[C@H](C)C[C@@H]2C[C@@](C)(O)C(=O)N2Cc2ccccc2)C[C@@H](O)C[C@@H]1O (stereo partly drawn)
5.24				C=C1/C(=C\C=C2/CCC[C@@]3(C)C2CC[C@@H]3[C@H](C)C[C@H]2C[C@](C)(O)C(=O)N2CCCCc2ccccc2)C[C@@H](O)C[C@@H]1O (stereo partly drawn)
0.1	Not Active			C=C1/C(=C\C=C2/CCC[C@@]3(C)C2CC[C@@H]3[C@H](C)C[C@@H]2C[C@](C)(O)C(=O)N2CCCCc2ccccc2)C[C@@H](O)C[C@@H]1O (stereo partly drawn)
0.3	Not Active			C=C1/C(=C\C=C2/CCC[C@@]3(C)C2CC[C@@H]3[C@H](C)C[C@@H]2C[C@@](C)(O)C(=O)N2Cc2ccc(OC)cc2)C[C@@H](O)C[C@@H]1O (stereo partly drawn)
0.19	Not Active			C=C1/C(=C\C=C2/CCC[C@@]3(C)C2CC[C@@H]3[C@H](C)C[C@@H]2C[C@](C)(O)C(=O)N2CCc2ccccc2)C[C@@H](O)C[C@@H]1O (stereo partly drawn)
0.34				C=C1/C(=C\C=C2/CCC[C@@]3(C)C2CC[C@@H]3[C@H](C)C[C@H]2C[C@@](C)(O)C(=O)N2CCc2ccccc2)C[C@@H](O)C[C@@H]1O (stereo partly drawn)

Reference: ChEMBL document CHEMBL1146092, “Practical synthesis and evaluation of the biological activities of 1alpha,25-dihydroxyvitamin D3 antagonists, 1alpha,25-dihydroxyvitamin D3-26,23-lactams. Designed on the basis of the helix 12-folding inhibition hypothesis” (J Med Chem, 2006)
